Experimental data from ChEMBL document CHEMBL1146878, “A novel class of AMPA receptor allosteric modulators. Part 1: design, synthesis, and SAR of 3-aryl-4-cyano-5-substituted-heteroaryl-2-carboxylic acid derivatives” (Bioorg Med Chem Lett, 2006).

Columns and labels:
Type in all cases: functional, cell-based
Glutamate receptor 4 [1] = target: T1, Glutamate receptor 4 (Homo sapiens, UniProt P48058); assay: Activity against human GLUR4 flop expressed in HEK293 cells assessed as glutamate-stimulated calcium influx by FLIPR assay
Outline: (§1)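 Stably transfected HEK-293 cells expressing homomeric GluR4 (flip or flop splice form) loaded with 8 µM Fluo3-AM for 60 min in HEPES-buffered saline (5 mM CaCl2, 5.5 mM glucose). Compounds from DMSO (0.1–3 µM) co-applied with 100 µM glutamate; calcium influx read by FLIPR. Duplicate 10-point curves; response expressed as % of 100 µM cyclothiazide, EC50 calculated.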

Glutamate receptor 4 [2] = target: T1, Glutamate receptor 4; assay: Activity against human GLUR4 flip expressed in HEK293 cells assessed as glutamate-stimulated calcium influx by FLIPR assay; outline: as §1
Glutamate receptor 2 [3] = target: T2, Glutamate receptor 2 (Homo sapiens, UniProt P42262); assay: Activity against human GLUR2 flip expressed in HEK293 cells assessed as glutamate-stimulated calcium influx by FLIPR assay
Glutamate receptor 2 [4] = target: T2, Glutamate receptor 2; assay: Activity against human GLUR2 flop expressed in HEK293 cells assessed as glutamate-stimulated calcium influx by FLIPR assay

T2 sequence (P42262 whole entry): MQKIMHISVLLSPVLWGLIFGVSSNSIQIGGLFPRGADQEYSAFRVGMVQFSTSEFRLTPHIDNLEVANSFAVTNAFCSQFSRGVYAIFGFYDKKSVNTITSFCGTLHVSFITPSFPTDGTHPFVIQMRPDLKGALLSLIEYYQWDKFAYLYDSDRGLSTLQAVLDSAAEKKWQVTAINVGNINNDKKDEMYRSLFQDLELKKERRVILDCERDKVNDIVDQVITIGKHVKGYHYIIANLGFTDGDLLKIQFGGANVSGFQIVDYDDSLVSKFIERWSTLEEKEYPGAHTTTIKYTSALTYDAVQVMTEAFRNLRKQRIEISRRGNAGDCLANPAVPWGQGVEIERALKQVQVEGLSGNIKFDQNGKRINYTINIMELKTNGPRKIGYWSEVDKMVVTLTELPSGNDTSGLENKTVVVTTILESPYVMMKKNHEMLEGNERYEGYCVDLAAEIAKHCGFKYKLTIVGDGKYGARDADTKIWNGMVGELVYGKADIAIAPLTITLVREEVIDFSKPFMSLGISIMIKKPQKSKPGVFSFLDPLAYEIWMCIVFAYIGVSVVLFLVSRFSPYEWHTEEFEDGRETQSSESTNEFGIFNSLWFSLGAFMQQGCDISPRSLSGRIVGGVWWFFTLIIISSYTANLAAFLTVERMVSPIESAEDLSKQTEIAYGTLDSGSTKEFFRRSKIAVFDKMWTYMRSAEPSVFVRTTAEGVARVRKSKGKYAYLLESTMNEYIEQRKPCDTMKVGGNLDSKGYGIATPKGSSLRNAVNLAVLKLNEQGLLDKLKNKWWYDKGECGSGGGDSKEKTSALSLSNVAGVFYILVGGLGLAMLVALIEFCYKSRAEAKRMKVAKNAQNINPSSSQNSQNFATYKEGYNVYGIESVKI
T1 sequence (P48058 whole entry, canonical isoform): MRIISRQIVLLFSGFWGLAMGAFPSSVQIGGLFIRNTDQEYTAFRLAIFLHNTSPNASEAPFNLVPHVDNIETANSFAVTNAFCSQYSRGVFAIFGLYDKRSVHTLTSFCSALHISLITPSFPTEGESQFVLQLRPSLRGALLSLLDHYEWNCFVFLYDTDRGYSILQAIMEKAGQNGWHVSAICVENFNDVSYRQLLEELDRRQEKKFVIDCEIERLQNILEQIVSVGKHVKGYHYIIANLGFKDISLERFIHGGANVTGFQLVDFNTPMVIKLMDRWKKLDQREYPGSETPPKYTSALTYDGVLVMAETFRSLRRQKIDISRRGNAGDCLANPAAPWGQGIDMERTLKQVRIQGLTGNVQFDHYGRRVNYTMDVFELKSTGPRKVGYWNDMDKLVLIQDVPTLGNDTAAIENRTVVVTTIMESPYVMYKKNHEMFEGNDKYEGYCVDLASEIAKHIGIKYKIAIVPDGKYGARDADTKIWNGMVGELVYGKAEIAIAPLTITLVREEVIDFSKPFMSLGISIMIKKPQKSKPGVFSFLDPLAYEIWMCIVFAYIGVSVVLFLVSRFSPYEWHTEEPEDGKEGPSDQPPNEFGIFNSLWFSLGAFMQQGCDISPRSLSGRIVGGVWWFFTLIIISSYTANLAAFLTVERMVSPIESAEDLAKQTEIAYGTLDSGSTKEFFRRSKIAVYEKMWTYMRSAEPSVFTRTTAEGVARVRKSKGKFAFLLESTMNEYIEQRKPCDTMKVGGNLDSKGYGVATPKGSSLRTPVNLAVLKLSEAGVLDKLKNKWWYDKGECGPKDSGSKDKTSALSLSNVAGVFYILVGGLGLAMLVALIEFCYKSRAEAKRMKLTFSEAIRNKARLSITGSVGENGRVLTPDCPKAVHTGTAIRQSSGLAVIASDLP

SMILES | EC50 (Glutamate receptor 4 [1]) [nM] | EC50 (Glutamate receptor 4 [2]) [nM] | EC50 (Glutamate receptor 2 [3]) [nM] | EC50 (Glutamate receptor 2 [4]) [nM]
CC(C)(C)c1ccc(-c2c(C(=O)O)sc(C(F)(F)F)c2C#N)cc1 | 488 | 273 | 78 | 231
CC(C)(C)c1ccc(-c2c(C(=O)O)sc(S(C)(=O)=O)c2C#N)cc1 | > 3000 | 629 | 333 | 1810
CSc1c(C#N)c(-c2ccc(C(C)(C)C)cc2)c(C(=O)O)n1C | 1420 | 554 | 684 | 663
CCc1sc(C(=O)O)c(-c2ccc(C(C)(C)C)cc2)c1C#N | 1220 | 183 | 47 | 216
CCOC(=O)c1sc(SC)c(C#N)c1-c1ccc(C(C)(C)C)cc1 | > 3000 | > 3000 | > 3000 | > 3000
CC(CNS(=O)(=O)C(C)C)c1ccc(-c2ccc(C#N)cc2)cc1 (stereo not given) | 1060 | 420 | 559 | 1910
CC(C)(C)c1ccc(-c2c(C#N)csc2C(=O)O)cc1 | > 3000 | > 3000 | > 3000 | > 3000
CC(C)(C)c1ccc(-c2c(C(=O)O)sc(Sc3ccccc3)c2C#N)cc1 | > 3000 | > 3000 | – | –

More lines, main results first:

EC50 (Glutamate receptor 4 [1]) [nM] | EC50 (Glutamate receptor 4 [2]) [nM] | SMILES | EC50 (Glutamate receptor 2 [3]) [nM] | EC50 (Glutamate receptor 2 [4]) [nM]
> 3000 | 1870 | CC(C)Sc1sc(C(=O)O)c(-c2ccc(C(C)(C)C)cc2)c1C#N | – | –
> 3000 | 1010 | CC(C)(C)c1ccc(-c2c(C(=O)O)sc(N3CCCC3)c2C#N)cc1 | 1140 | 2430
> 3000 | 489 | C[S+]([O-])c1sc(C(=O)O)c(-c2ccc(C(C)(C)C)cc2)c1C#N (stereo not given) | – | –
> 3000 | 440 | CCSc1sc(C(=O)O)c(-c2ccc(C(C)(C)C)cc2)c1C#N | – | –
> 3000 | 2890 | CCCSc1sc(C(=O)O)c(-c2ccc(C(C)(C)C)cc2)c1C#N | – | –
> 3000 | 795 | CSc1sc(C(=O)O)c(-c2ccc(-c3ccccc3)cc2)c1C#N | – | –
> 3000 | 474 | CN(C)c1sc(C(=O)O)c(-c2ccc(C(C)(C)C)cc2)c1C#N | 176 | 2850
> 3000 | 1980 | CSc1oc(C(=O)O)c(-c2ccc(C(C)(C)C)cc2)c1C#N | – | –
